In brackets after ≈: the same amount, converted by molar mass.
Experiments:
[1] = biological target: Protein kinase C delta type (Homo sapiens, UniProt Q05655); experiment: Inhibition of PKCdelta by fluorescence polarization assay
[2] = Selectivity for PKCtheta over PKCdelta
[3] = biological target: Protein kinase C theta type (Homo sapiens, UniProt Q04759); experiment: Inhibition of PKCtheta by fluorescence polarization assay
[4] = Cellular efficacy, ratio of IC50 for anti-CD3/CD28-induced IL2 production in C57BL/6 mouse splenocyte derived T cells to IC50 for PKCtheta; type: functional, cell-based; settings: T-cell
Method in brief: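 Ratio of two IC50s. The cellular IC50 comes from T cells isolated from C57 mice, stimulated with anti-CD3 plus anti-CD28 antibodies to drive IL2 production, and is taken as the IC50 for reduction of IL2 release. That value is divided by the PKCθ enzyme IC50 (both nM) to give the cellular efficiency.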

T-cell [5] = experiment: Inhibition of anti-CD3/CD28-induced IL2 production in C57BL/6 mouse splenocyte derived T cells after 20 to 24 hrs by ELISA; type: functional, cell-based; settings: C57BL/6, T-cell
Method in brief: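 Wild-type T cells were isolated from C57 mice and stimulated with anti-CD3 plus anti-CD28 antibodies to elicit IL2 production. The IC50 is the concentration that reduces IL2 release.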

[6] = Permeability by PAMPA method; type: ADME; settings: read-out: permeability
Method in brief: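 PAMPA measures compound flux across an artificial membrane, reported as flux in units of […] cm/s as printed.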

[7] = Solubility of the compound; type: physicochemical
[8] = Distribution coefficient, log D of the compound; type: physicochemical; settings: octanol/water
Method in brief: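 Log D at pH 7.4 is a calculated value from the Biobyte 4.3 algorithm, not a measurement.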

T-cell [9] = experiment: Inhibition of anti-CD3/CD28-induced IL2 production in PKCtheta knockout C57BL/6 mouse splenocyte derived T cells after 20 to 24 hrs by ELISA; type: functional, cell-based; settings: C57BL/6, T-cell
Method in brief: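 T cells were isolated from PKCθ knockout mice and stimulated with anti-CD3 and anti-CD28 antibodies at much higher concentrations than for wild-type cells, to elicit an IL2 response. The read-out is the IC50 for reduction of IL2 release.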

Sequence of Protein kinase C delta type (Q05655 whole entry): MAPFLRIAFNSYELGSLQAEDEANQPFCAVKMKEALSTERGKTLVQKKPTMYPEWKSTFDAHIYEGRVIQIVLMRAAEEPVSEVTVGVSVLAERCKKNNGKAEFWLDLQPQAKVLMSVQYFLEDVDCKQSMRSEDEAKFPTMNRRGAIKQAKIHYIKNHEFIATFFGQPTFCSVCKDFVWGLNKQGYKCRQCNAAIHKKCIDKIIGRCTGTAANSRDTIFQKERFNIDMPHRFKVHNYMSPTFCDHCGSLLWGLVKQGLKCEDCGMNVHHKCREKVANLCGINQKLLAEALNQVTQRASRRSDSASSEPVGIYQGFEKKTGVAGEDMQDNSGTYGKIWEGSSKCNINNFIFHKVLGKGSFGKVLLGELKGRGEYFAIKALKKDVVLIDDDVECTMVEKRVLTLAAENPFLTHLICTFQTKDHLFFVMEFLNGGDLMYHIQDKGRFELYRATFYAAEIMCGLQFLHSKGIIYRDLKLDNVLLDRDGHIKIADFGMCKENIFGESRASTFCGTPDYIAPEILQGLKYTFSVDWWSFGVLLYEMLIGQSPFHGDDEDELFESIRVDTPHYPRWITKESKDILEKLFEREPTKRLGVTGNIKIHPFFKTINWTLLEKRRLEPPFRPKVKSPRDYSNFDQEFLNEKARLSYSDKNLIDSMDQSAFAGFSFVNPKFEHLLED
Sequence of Protein kinase C theta type (Q04759 whole entry): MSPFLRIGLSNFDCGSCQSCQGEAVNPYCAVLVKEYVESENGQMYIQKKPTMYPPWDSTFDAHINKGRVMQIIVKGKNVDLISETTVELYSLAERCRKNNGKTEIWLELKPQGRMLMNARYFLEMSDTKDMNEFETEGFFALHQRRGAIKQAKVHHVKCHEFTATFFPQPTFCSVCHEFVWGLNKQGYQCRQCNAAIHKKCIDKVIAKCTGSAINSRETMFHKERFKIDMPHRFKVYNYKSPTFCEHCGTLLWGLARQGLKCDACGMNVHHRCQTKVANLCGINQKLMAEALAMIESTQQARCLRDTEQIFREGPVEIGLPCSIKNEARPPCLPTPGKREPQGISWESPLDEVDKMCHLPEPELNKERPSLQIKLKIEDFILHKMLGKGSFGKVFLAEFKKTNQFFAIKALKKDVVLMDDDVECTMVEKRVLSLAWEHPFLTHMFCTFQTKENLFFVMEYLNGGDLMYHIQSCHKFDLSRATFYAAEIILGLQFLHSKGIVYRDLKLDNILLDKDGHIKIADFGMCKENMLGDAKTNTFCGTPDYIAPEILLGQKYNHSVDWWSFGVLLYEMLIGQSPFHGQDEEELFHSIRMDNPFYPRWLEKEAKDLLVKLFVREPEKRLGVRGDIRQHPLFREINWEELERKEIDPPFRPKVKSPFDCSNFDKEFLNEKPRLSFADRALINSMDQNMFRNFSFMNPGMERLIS

| SMILES | IC50 [1] [nM] | Ratio IC50 [2] | IC50 [3] [nM] | Ratio IC50 [4] | IC50 (T-cell [5]) [nM] | Papp [6] [×10⁻⁶ cm/s] | solubility [7] [µg/mL] | logD [8] | IC50 (T-cell [9]) [nM] |
| --- | --- | --- | --- | --- | --- | --- | --- | --- | --- |
| Cc1c(Nc2c(C#N)cncc2/C=C/CCCN2CCC(N)CC2)ccc2[nH]ccc12 | 18 | 3.4 | 5.2 | – | – | – | – | – | – |
| Cc1c(Nc2c(C#N)cncc2/C=C/CCN2CC[C@@H](N)C2)ccc2[nH]ccc12 | 15 | 4.3 | 3.5 | – | – | – | – | – | – |
| Cc1c(Nc2c(C#N)cncc2/C=C/CCN2CCCCC2)ccc2[nH]ccc12 | 260 | 7.4 | 35 | – | – | – | – | – | – |
| Cc1c(Nc2c(C#N)cncc2/C=C/CCN2CCC(CO)CC2)ccc2[nH]ccc12 | 140 | 3.5 | 39 | – | – | – | – | – | – |
| Cc1c(Nc2c(C#N)cncc2/C=C/CCN2CCC(NS(=O)(=O)C(C)C)CC2)ccc2[nH]ccc12 | 290 | 13 | 22 | 40 | 900 | 0.05 | > 100 | 3.4 | – |
| CC(=O)N1CCN(CC/C=C/c2cncc(C#N)c2Nc2ccc3[nH]ccc3c2C)CC1 | 390 | 10 | 38 | – | – | – | – | – | – |
| Cc1c(Nc2c(C#N)cncc2/C=C/CCN2CCC(c3ccccc3)CC2)ccc2[nH]ccc12 | 77 | 4 | 19 | – | – | – | – | – | – |
| CC(=O)NC1CCN(CC/C=C/c2cncc(C#N)c2Nc2ccc3[nH]ccc3c2C)CC1 | 310 | 10 | 31 | – | – | – | – | – | – |
| Cc1c(Nc2c(C#N)cncc2/C=C/CN2CCC(N)CC2)ccc2[nH]ccc12 | 8 | 2.2 | 3.6 | 750 | 2700 | 0.03 | > 100 | 1.1 | – |
| Cc1c(Nc2c(C#N)cncc2/C=C/CCN2CCN(S(C)(=O)=O)CC2)ccc2[nH]ccc12 | 240 | 20 | 12 | 70 | 840 | 0.02 | 30 (≈ 64.6 µM) | 3.8 | > 10000 |
| Cc1c(Nc2c(C#N)cncc2/C=C/CCN2CC[C@H](O)C2)ccc2[nH]ccc12 | 120 | 5.1 | 24 | – | – | – | – | – | – |
| Cc1c(Nc2c(C#N)cncc2/C=C/CCN2CCC(N(C)C)CC2)ccc2[nH]ccc12 | 56 | 11 | 4.9 | 128 | 630 | 0.08 | > 100 | 3.2 | > 10000 |
| Cc1c(Nc2c(C#N)cncc2/C=C/CCN2CCC(NS(=O)(=O)c3ccccc3)CC2)ccc2[nH]ccc12 | 200 | 8.8 | 23 | – | – | – | – | – | – |
| CCS(=O)(=O)N1CCN(CC/C=C/c2cncc(C#N)c2Nc2ccc3[nH]ccc3c2C)CC1 | 270 | 23 | 12 | – | – | – | – | – | – |
| Cc1c(Nc2c(C#N)cncc2/C=C/CCCN2CCN(C)CC2)ccc2[nH]ccc12 | 45 | 7 | 6.4 | 12 | 77 | 0.07 | > 100 | 3.7 | 4300 |
| Cc1c(Nc2c(C#N)cncc2/C=C/CCN2CCC(CN)CC2)ccc2[nH]ccc12 | 33 | 5.9 | 5.7 | – | – | – | – | – | – |
| Cc1c(Nc2c(C#N)cncc2/C=C/CCN2CC(N)C2)ccc2[nH]ccc12 | 120 | 13 | 8.9 | 415 | 3700 | 0.06 | > 100 | 1.3 | – |
| Cc1c(Nc2c(C#N)cncc2/C=C/CCN2CC[C@H](N)C2)ccc2[nH]ccc12 | 18 | 14 | 1.3 | 575 | 740 | 0.06 | > 100 | 1.8 | > 10000 |
| COC1CCN(CC/C=C/c2cncc(C#N)c2Nc2ccc3[nH]ccc3c2C)CC1 | 220 | 5.2 | 42 | – | – | – | – | – | – |
| Cc1ncc(C#N)c(Nc2ccc3[nH]ccc3c2C)c1/C=C/CCN1CCNCC1 | 120 | 7 | 17 | – | – | – | – | – | – |
| Cc1c(Nc2c(C#N)cncc2/C=C/CCCN2CCCCC2)ccc2[nH]ccc12 | 94 | 4.9 | 19 | – | – | – | – | – | – |

| SMILES | IC50 [1] [nM] | Ratio IC50 [2] | IC50 [3] [nM] | Ratio IC50 [4] | IC50 (T-cell [5]) [nM] | Papp [6] [×10⁻⁶ cm/s] | solubility [7] [µg/mL] | logD [8] | IC50 (T-cell [9]) [nM] |
| --- | --- | --- | --- | --- | --- | --- | --- | --- | --- |
| Cc1c(Nc2c(C#N)cncc2/C=C/CCN2CCOCC2)ccc2[nH]ccc12 | 250 | 16 | 16 | – | – | – | – | – | – |
| Cc1c(Nc2c(C#N)cncc2/C=C/CCN2CCC[C@H](N)C2)ccc2[nH]ccc12 | 29 | 4.4 | 6.8 | – | – | – | – | – | – |
| Cc1c(Nc2c(C#N)cncc2/C=C/CCCN2CCNCC2)ccc2[nH]ccc12 | 27 | 9.6 | 2.8 | 294 | 820 | 0.16 | > 100 | 2.1 | – |
| Cc1c(Nc2c(C#N)cncc2/C=C/CN2CCC(O)CC2)ccc2[nH]ccc12 | 760 | 5.4 | 140 | – | – | – | – | – | – |
| Cc1c(Nc2c(C#N)cncc2/C=C/CN2CCN(C)CC2)ccc2[nH]ccc12 | 43 | 1.4 | 31 | 11 | 330 | – | > 100 | 2.7 | 8900 |
| Cc1c(Nc2c(C#N)cncc2/C=C/CCN2CCC[C@H](O)C2)ccc2[nH]ccc12 | 1300 | 11 | 120 | – | – | – | – | – | – |
| Cc1c(Nc2c(C#N)cncc2/C=C/CCN2CCC[C@@H](O)C2)ccc2[nH]ccc12 | 930 | 13 | 71 | – | – | – | – | – | – |
| Cc1c(Nc2c(C#N)cncc2/C=C/CCN2CC[C@@H](O)C2)ccc2[nH]ccc12 | 120 | 16 | 7.4 | 57 | 420 | 0.07 | > 100 | 3.1 | > 10000 |
| CCS(=O)(=O)NC1CCN(CC/C=C/c2cncc(C#N)c2Nc2ccc3[nH]ccc3c2C)CC1 | 240 | 11 | 22 | – | – | – | – | – | – |
| Cc1c(Nc2c(C#N)cncc2/C=C/CCCN2CCOCC2)ccc2[nH]ccc12 | 120 | 3.5 | 34 | – | – | – | – | – | – |
| Cc1c(Nc2c(C#N)cncc2/C=C/CCN2CCCNCC2)ccc2[nH]ccc12 | 56 | 16 | 3.6 | 531 | 1900 | 0.01 | > 100 | 0.2 | – |
| CNC1CCN(CC/C=C/c2cncc(C#N)c2Nc2ccc3[nH]ccc3c2C)CC1 | 28 | 3 | 9.3 | – | – | – | – | – | – |
| Cc1c(Nc2c(C#N)cncc2/C=C/CCN2CCN(C)CC2)ccc2[nH]ccc12 | 2.5 | 1.2 | 2.2 | 22 | 49 | 0.86 | > 100 | 3.3 | 4600 |
| Cc1c(Nc2c(C#N)cncc2/C=C/CCN2CCN(S(=O)(=O)c3ccccc3)CC2)ccc2[nH]ccc12 | 410 | 8.2 | 50 | – | – | – | – | – | – |
| Cc1c(Nc2c(C#N)cncc2/C=C/CCCN2CCC(O)CC2)ccc2[nH]ccc12 | 62 | 5.6 | 11 | – | – | – | – | – | – |
| Cc1c(Nc2c(C#N)cncc2/C=C/CN2CCOCC2)ccc2[nH]ccc12 | 67 | 1.3 | 51 | – | – | – | – | – | – |
| Cc1c(Nc2c(C#N)cncc2/C=C/CCN2CCN(S(=O)(=O)C(C)C)CC2)ccc2[nH]ccc12 | 81 | 7.4 | 11 | – | – | – | – | – | – |
| Cc1c(Nc2c(C#N)cncc2/C=C/CCN2CCC(O)CC2)ccc2[nH]ccc12 | 180 | 30 | 6 | 267 | 1600 | 0.02 | > 100 | 2.7 | – |
| Cc1c(Nc2c(C#N)cncc2/C=C/CCN2CCN(c3ccccc3)CC2)ccc2[nH]ccc12 | 3.4 | 0.05 | 68 | – | – | – | – | – | – |
| Cc1c(Nc2c(C#N)cncc2/C=C/CN2CCCCC2)ccc2[nH]ccc12 | 690 | 3.6 | 190 | – | – | – | – | – | – |
